16 compounds from ChEMBL document CHEMBL3352168, “Potent, orally available, selective COX-2 inhibitors based on 2-imidazoline core” (Eur J Med Chem, 2014) can be followed below.

Molecules are shown by their SMILES. Where only a bound is given, the exact number is not on record here.

For assay [1], the target named is T1, Prostaglandin G/H synthase 2 (Homo sapiens, UniProt P35354).
T1 sequence (P35354 whole entry): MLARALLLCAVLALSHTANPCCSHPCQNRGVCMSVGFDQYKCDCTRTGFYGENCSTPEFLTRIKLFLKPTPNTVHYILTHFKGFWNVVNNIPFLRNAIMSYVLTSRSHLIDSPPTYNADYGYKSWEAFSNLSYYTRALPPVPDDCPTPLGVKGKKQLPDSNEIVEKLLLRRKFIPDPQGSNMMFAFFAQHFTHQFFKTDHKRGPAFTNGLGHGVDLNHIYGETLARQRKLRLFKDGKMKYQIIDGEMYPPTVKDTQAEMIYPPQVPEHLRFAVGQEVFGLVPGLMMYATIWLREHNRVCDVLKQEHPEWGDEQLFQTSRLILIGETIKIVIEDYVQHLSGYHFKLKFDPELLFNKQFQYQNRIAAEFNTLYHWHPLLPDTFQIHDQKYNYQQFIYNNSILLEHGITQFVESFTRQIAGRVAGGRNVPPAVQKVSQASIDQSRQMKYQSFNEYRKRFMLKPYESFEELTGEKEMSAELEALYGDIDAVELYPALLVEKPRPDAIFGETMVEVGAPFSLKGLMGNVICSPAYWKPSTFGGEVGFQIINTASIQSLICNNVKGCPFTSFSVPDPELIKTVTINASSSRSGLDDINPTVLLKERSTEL
Nature of the assay: Inhibition of human recombinant COX2 using fluorometric substrate by fluorescent inhibitor screening assay. The method in brief:
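Human recombinant COX-2 in 100 mM Tris-HCl pH 8.0 with heme and ADHP fluorometric substrate; inhibitor added at final […] (units as printed) from DMSO stocks; reaction started with arachidonic acid, 2 min at room temperature. Resorufin fluorescence read at ex 535/em 590 nm; % inhibition vs no-inhibitor activity; IC50 from concentration–inhibition curve, triplicate determinations.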

The target in assay [2] is T2, Prostaglandin G/H synthase 1 (Ovis aries) (UniProt P05979).
T2 sequence (whole entry): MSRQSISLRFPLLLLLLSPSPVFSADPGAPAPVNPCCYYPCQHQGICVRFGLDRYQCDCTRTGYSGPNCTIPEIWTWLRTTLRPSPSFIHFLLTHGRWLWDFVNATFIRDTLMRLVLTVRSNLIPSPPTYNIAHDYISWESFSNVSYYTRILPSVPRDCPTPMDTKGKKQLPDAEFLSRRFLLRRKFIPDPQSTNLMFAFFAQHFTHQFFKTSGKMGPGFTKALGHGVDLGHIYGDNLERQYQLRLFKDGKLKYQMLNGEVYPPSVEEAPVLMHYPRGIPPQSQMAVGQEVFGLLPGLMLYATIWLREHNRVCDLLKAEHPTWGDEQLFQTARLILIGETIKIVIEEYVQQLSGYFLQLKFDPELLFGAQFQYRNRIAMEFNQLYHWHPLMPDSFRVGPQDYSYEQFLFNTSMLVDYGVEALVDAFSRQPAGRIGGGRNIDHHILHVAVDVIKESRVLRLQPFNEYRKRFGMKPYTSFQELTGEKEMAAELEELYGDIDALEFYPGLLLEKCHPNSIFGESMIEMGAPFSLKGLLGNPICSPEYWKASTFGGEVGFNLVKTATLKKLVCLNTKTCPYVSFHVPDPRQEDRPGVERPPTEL
In words: Inhibition of ovine COX1 using fluorometric substrate at 100 uM by fluorescent inhibitor screening assay.

For assay [3], the target named is T3, Prostaglandin G/H synthase 1 (Ovis aries, UniProt P05979).
T3 sequence (P05979 whole entry): T2 sequence (whole entry)
In words: Inhibition of ovine COX1 using fluorometric substrate by fluorescent inhibitor screening assay. An outline of the steps:
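Ovine COX-1 in 100 mM Tris-HCl pH 8.0 with heme and ADHP fluorometric substrate; inhibitor from DMSO stock, reaction started by arachidonic acid, 2 min at room temperature. Resorufin fluorescence read at ex 535/em 590 nm; percent inhibition calculated against uninhibited activity; reported as % inhibition at 100 (units as printed).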

`COc1cc(C2=NCCN2c2ccc(S(N)(=O)=O)cc2)ccc1F`: the IC50 in assay [1] was over 10 µM.

As for `Cc1cccc(C2=NCCN2c2ccc(S(N)(=O)=O)cc2)c1`, the inhibition in assay [2] came to 1.5%. For the same compound, the IC50 in assay [1] is over 10 µM.

Consider `CC1CN(c2ccc(S(N)(=O)=O)cc2)C(c2cccc(Br)c2)=N1` (racemic), for which, in assay [2], the inhibition was 20.2%. The IC50 in assay [1] is over 10 µM.

On to `CS(=O)(=O)c1ccc(N2CCN=C2c2ccc(F)cc2)cc1`, for which the inhibition in assay [2] came out at 12.6%. For the same compound, in assay [1], the IC50 was over 10 µM.

`CS(=O)(=O)c1ccc(N2CCN=C2c2ccc(Cl)cc2)cc1`: in assay [2], the inhibition is 3.2%. Also, the half-inhibitory concentration (IC50) in assay [1] worked out at 7.1 µM.

As to `CS(=O)(=O)c1ccc(N2CCN=C2c2cccc(F)c2)cc1`, in assay [2], the inhibition amounted to 0.7%. Also, the 50% inhibitory concentration (IC50) in assay [1] was over 10 µM.

`CC1CN(c2ccc(S(N)(=O)=O)cc2)C(c2ccc(Cl)cc2)=N1` (racemic): in assay [2], the inhibition was 3.2%. The IC50 in assay [1] is over 10 µM.

Consider `Cc1cccc(C2=NCCN2c2ccc(S(C)(=O)=O)cc2)c1`, for which the inhibition in assay [2] stood at 6%. In assay [1], the IC50 was over 10 µM.

As for `CS(=O)(=O)c1ccc(N2CCN=C2c2cccc(Br)c2)cc1`, the inhibition in assay [2] came to 12.6%. Also, in assay [1], the IC50 stood at 6.8 µM.

`NS(=O)(=O)c1ccc(N2CCN=C2c2ccc(Cl)cc2)cc1`: the inhibition in assay [2] is 0.4%. For the same compound, the IC50 in assay [1] amounted to 3.4 µM.

Regarding `CS(=O)(=O)c1ccc(N2CCN=C2c2ccc(Cl)c(Cl)c2)cc1`, the inhibition in assay [2] came to 1.9%. Moreover, the half-maximal inhibitory concentration (IC50) in assay [1] amounted to 2.1 µM.

Turning to `CC1CN(c2ccc(S(C)(=O)=O)cc2)C(c2cccc(Br)c2)=N1` (racemic), the inhibition in assay [2] was found to be 11.1%. Also, the half-maximal inhibitory concentration (IC50) in assay [1] was over 10 µM.

Turning to `NS(=O)(=O)c1ccc(N2CCN=C2c2cccc(Cl)c2)cc1`, in assay [2], the inhibition is -8%. Further, the half-maximal inhibitory concentration (IC50) in assay [1] came out at 2.5 µM.

Compound `Cc1cn(-c2ccc(S(C)(=O)=O)cc2)c(-c2ccc(Cl)cc2)n1` yielded an IC50 in assay [3] of over 100 µM.

On to `NS(=O)(=O)c1ccc(N2CCN=C2c2cccc(Br)c2)cc1`, for which, in assay [2], the inhibition came to 12.9%. Besides, the IC50 in assay [1] was determined as 2.9 µM.

In the case of `COc1ccc(C2=NCCN2c2ccc(S(N)(=O)=O)cc2)cc1F`, the inhibition in assay [2] was -5.5%. In assay [1], the IC50 was 9.5 µM.
